Values without a mark were called inactive. Inconclusive results are not listed. Calls of active or inactive are those of the source.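 How the source made its calls, unless noted: active means cell viability at or below a set limit in both duplicate runs, the limit being the all-compound median minus 4 SD (cut at about 23% in these data, passing the limit was not always enough); inconclusive means no clear call, values can overlap the other calls; inactive means the rest.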
Experiments:
[1] = OD615 S. cerevisiae growth inhibition, permissive medium, pilot counter-assay, permissive growth control for S. cerevisiae lifespan shortening project (AID 705;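 active means growth inhibition above 25% in both replicates, a cutoff set 3 SD above the mean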); conditions: OD615, 24 h, at 10 µM, active compounds read high
Summary of the method: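 System – S. cerevisiae with engineered DeaD lifespan system · Buffer or medium – SC raffinose/galactose permissive medium · Schedule – cells pre-grown 4 h, then 24 h compound exposure, 30 °C humidified · Technique – culture turbidity as optical density at 615 nm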

[2] = Restrictive medium S. cerevisiae growth inhibition, OD615, pilot screen of yeast lifespan reduction project, restrictive growth control (AID 706;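 active means growth inhibition above a set limit, 3 SD over mean compound inhibition, in both replicates, cut at about 43% in these data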;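 further: modified DeaD lifespan yeast strain shifted to restrictive glucose medium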); conditions: OD615, 48 h, at 10 µM, active compounds read high
Summary of the method: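 Material: engineered S. cerevisiae DeaD strain / Medium: glucose-based CSMM-D restrictive medium / Compound: single dose of 10 µM compound final, 0.25% DMSO / Timing: 4 h pre-incubation, 48 h exposure at 30 °C / Technique: OD615 absorbance reading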

[3] = viability gain of MRP-1-high H69AR cells under doxorubicin, pilot screen, MRP-1 activator project, CellTiter-Glo, duplicate (AID 807;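 active means viability increase at or above a cutoff of the median across tested compounds plus 3 SD, cut at about 8.5% in these data, passing the limit was not always enough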;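 further: compound pretreatment 18-22 h then 72 h combined with doxorubicin; 0% = doxorubicin alone and 100% = vehicle without doxorubicin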); conditions: H69AR viability with doxorubicin, CellTiter-Glo luminescence; at 10 µM; active compounds read high
[4] = growth suppression of beta-catenin knockout HCT116, pilot screen, human colon tumor cells (AID 823); conditions: CellTiter-Glo, 60 h, at 10 µM, active compounds read low;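 further: 0% = wells killed by 20 µM Hyamine and 100% = untreated DMSO cell wells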
[5] = growth suppression of PTEN-deleted HCT116, pilot screen, cell-based, HCT116 clonal line, CellTiter-Glo (AID 824;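 active means viability at or below 27.92% in each of two runs, the all-compound median minus 4 SD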;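 further: 0% = 20 µM Hyamine control and 100% = vehicle cell control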); conditions: 60 h, at 10 µM, active compounds read low
[6] = inhibitors of the yeast RAM network, pilot screen, dse1pr::URA3 reporter, 5-FOA selection (AID 869;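 active means inhibition over a set limit, the all-compound mean plus 3 SD, in both replicate runs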;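 further: 0% = DMSO wells with no growth and 100% = 10 µM 1-NA-PP1 with full growth; RAM network block rescues cells from 5-FOA so hits raise OD615 growth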); conditions: S. cerevisiae dse1pr::URA3 5-FOA growth, OD615, 2 d; at 10 µM; active compounds read high; strain carries analog-sensitive mutant Cbk1 kinase
[7] = RAM signaling pathway blockade in yeast – S. cerevisiae, Pdr1DBD-CYC8 efflux-inhibited sensitized strain, primary screen (AID 1298;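 active means RAM network inhibition above 8.4% in each of two replicates, 3 SD over the compound average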;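 further: 0% = DMSO untreated cells without growth and 100% = 10 µM 1-NA-PP1 full growth; higher means more yeast growth rescued from 5-FOA killing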); conditions: S. cerevisiae cbk1-as DSE1-URA3 strain, 5-FOA growth OD615, 2 d; at 50 µM; active compounds read high

SMILES | growth inhibition [1] [%] | growth inhibition [2] | viability increase [3] [%] | viability [4] [%] | viability [5] [%] | inhibition [6] [%] | RAM network inhibition [7] [%]
O=C(Nc1ccccc1C1CC1)c1cccs1 | -10.4 | -19.7% | 1.09 | 95 | 96.9 | 1.16 | 0.36
Cc1cccc2sc(NC(=O)c3ccc(Cl)s3)nc12 | -21.9 | -21.5% | -7.7 | 68.7 | 56 | 2.64 | 5.32
Cc1ccc(-c2nn(-c3ccccc3)cc2C(=O)N2CCOCC2)cc1 | -8.14 | -8.34% | -2.21 | 97.5 | 89 | 0.805 | 12.4
CCOCCCNC(=O)c1cn(C)c2ccc(S(=O)(=O)N(C)C3CCCCC3)cc2c1=O | -5.04 | -14.3% | -4.93 | 108 | 101 | 0.93 | -0.73
COc1ccc(C)cc1Nc1cc(C)nc2nc(C)nn12 | -8.41 | 1.49% | -4.98 | 64.4 | 57.3 | 1.47 | 0.57
O=C(CC1(O)C(=O)Nc2ccccc21)c1ccccc1 (configuration not stated) | 1.47 | -8.37% | -3.28 | 92.2 | 96.7 | 0.055 | -1.83
C=CCOC(=O)C1=C(C)NC(C)=C(C(=O)OCC=C)C1c1ccc(O)cc1 | -6.92 | -8.46% | -4.51 | 78.1 | 71 | 0.035 | 2.05
CCCCCn1c(=O)[nH]c2c(c1=O)CCC2 | 2.71 | -0.545% | 1.82 | 101 | 100 | -0.56 | 0.26
COc1ccc(OC)c(NC(=O)C2CCCN2C(=O)C2CCC(C)CC2)c1 (configuration not stated) | -14.1 | 6.52% | -5.02 | 88.5 | 91.6 | 0.895 | -0.32
COc1ccc(C2N(c3ccc(Cl)cc3)C(=O)C3CCCN32)cc1 (configuration not stated) | 1.46 | 0.035% | 0.55 | 101 | 99.9 | 0.915 | 0.88
Clc1ccccc1-c1ccc(/C=N/n2cnnc2)o1 | -1.67 | 11.9% | -1.41 | 102 | 95.1 | 1.61 | 4.98
CCS(=O)(=O)Nc1ccc(-c2ccc(NS(=O)(=O)CC)c(OC)c2)cc1OC | -3.19 | -1.95% | -3.7 | 103 | 101 | 2.69 | 6.39
COc1cccc(NC(=O)CSc2ncnc3c2oc2ccccc23)c1 | -12.8 | 6.07% | -2.19 | 94.2 | 87.3 | 2.46 | 4.42
O=C(Nc1nc2ccccc2n1CCN1CCCC1)c1ccc(Cl)cc1 | -9.21 | -13.3% | -7.07 | 59.9 | 65.7 | -0.07 | 4.6
COc1ccc(CNc2oc(C)nc2C#N)cc1 | -0.095 | 5.62% | -1.84 | 98.6 | 93.1 | 0.24 | 6.09
COc1ccc(-c2cc3ccccc3n2CC(O)CN2CCN(CCO)CC2)cc1 (configuration not stated) | -6.33 | -2.77% | -3.91 | 80.3 | 86 | 0.72 | 4.23
CCOC(=O)c1ccc(NC(=O)CN2C(=O)CSC2=O)cc1 | -1.29 | -0.27% | 1.63 | 95.7 | 103 | 3.08 | 4.03
CN(Cc1ccco1)C(=O)C(Cc1ccccc1)NS(=O)(=O)c1ccc2c(c1)CCC(=O)N2 (configuration not stated) | -11.9 | -12.3% | -4.4 | 94.9 | 84.4 | 2.2 | 3.45

SMILES | growth inhibition [1] [%] | growth inhibition [2] | viability increase [3] [%] | viability [4] [%] | viability [5] [%] | inhibition [6] [%] | RAM network inhibition [7] [%]
CC1CCN(CC(O)COc2cccc(F)c2)CC1 (configuration not stated) | -14.2 | -6.4% | -0.94 | 96.7 | 92.2 | -0.65 | 0.62
COc1ccc(CCNC(=O)c2ccco2)cc1 | 13.4 | 8.97% | -2.79 | 107 | 91.8 | 1.58 | -1.03
CCOc1ccccc1CNC(=O)c1cc2occc2n1C | 1.53 | 5.16% | 1.21 | 95.2 | 87.4 | 1.74 | 3.98
Cc1ccccc1CSc1nnc(Cn2c(=O)sc3ccccc32)n1C | -9.17 | 11.4% | 1.46 | 95.6 | 98.5 | 1.81 | 6.66
O=C(Cn1cc2c(n1)CCCC2)NCCCN1CCCC1 | -3.79 | 4.09% | 0.07 | 105 | 99.3 | -0.37 | 1.62
C=CCSc1nnc2nc3c(nn12)c1cc(C)ccc1n3CC=C | 10.7 | 51.1% (active) | -3.51 | 88 | 82.6 | 1.21 | 3.23
CCCCCCn1c(CN2CCN(CCO)CC2)nc2c1c(=O)n(C)c(=O)n2C | -6.85 | -11.2% | -4.86 | 86.2 | 89.4 | 2.5 | 2.43
CCNc1cc2oc(=O)c(CN3CCOCC3)c(C)c2cc1C | 4.16 | 6.97% | -1.46 | 91 | 94.5 | 2.04 | 0.2
Cc1nn(C)c(C)c1S(=O)(=O)N(CC(=O)NCCN1CCOCC1)c1ccc(C(C)C)cc1 | -13.5 | -11.8% | -1.69 | 102 | 101 | 1.83 | 2.73
O=C(O)CSc1cccc2cccc(C(=O)O)c12 | -0.49 | 4.41% | -2.27 | 105 | 101 | 1.54 | 1.15
O=S(=O)(c1cccc(-c2nnc(-c3cccnc3)o2)c1)N1CCCCC1 | 1.58 | -5.17% | -3.4 | 86.9 | 84.7 | 1.22 | 2.99
CCOc1ccc(N(CC(=O)NC(C)(C)C)S(=O)(=O)c2c(C)noc2C)cc1 | -19.9 | -9.45% | -4.94 | 81.5 | 81.8 | 0.36 | -1
COc1cc(Nc2cc(C)nc3nc(C)nn23)cc(OC)c1OC | 2.3 | 6.15% | -1.11 | 95.7 | 104 | 0.525 | 4.23
COc1ccc(CNC(=O)c2cnc3scc(C)n3c2=O)cc1 | -13.9 | -6.35% | 3.79 | 102 | 93.8 | 0.925 | 11.9
Cc1cc(C)cc(N(CC(=O)N2CCN(Cc3ccccc3)CC2)S(=O)(=O)c2c(C)noc2C)c1 | -13.5 | -29.5% | -4.22 | 101 | 96.9 | 1.84 | 3.45
COc1ccc(OC)c(NC(=O)NC2(C(F)(F)F)Oc3ccccc3O2)c1 | -4.07 | 0.635% | -6.83 | 54.9 | 71.5 | 0.25 | 4.64
CC(C)N1C(=O)CCC1C(=O)NCCc1ccc(Cl)cc1 (configuration not stated) | -1.75 | 3.14% | 0.32 | 100 | 97.3 | 0.29 | -0.47
CCCCOc1ccc(/C(N)=N/O)cc1 | 7.3 | 0.775% | -5.85 | 93.5 | 93.7 | 0.44 | 1.83
